Results on 34 compounds are retold here after ChEMBL document CHEMBL3046033, “Design, synthesis, crystal structure analysis, and insecticidal evaluation of phenylazoneonicotinoids” (2011).

Common to all, as to format: functional
Assay [1] has as its system Aphis craccivora. Kind of assay: Insecticidal activity against Aphis craccivora (cowpea aphid) assessed as mortality at 250 mg/L after 24 hr by leaf-dip method. A digest of the protocol: (§1)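 Test solutions were made by dissolving compounds in N,N-dimethylformamide and diluting with water containing Triton X-100 (0.1 mg/L), giving a series of 500.0, 250.0 and 125.0 mg/L plus other concentrations for the cowpea aphid (Aphis craccivora) bioassay.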

For assay [2], the system named is Aphis craccivora. Kind of assay: Insecticidal activity against Aphis craccivora (cowpea aphid) assessed as mortality at 500 mg/L after 24 hr by leaf-dip method. A digest of the protocol: as §1
The test system of assay [3] is Aphis craccivora. Kind of assay: Insecticidal activity against Aphis craccivora (cowpea aphid) assessed as mortality at 125 mg/L after 24 hr by leaf-dip method. A digest of the protocol:
as §1

In assay [4] the test system is Aphis craccivora. Description: Insecticidal activity against Aphis craccivora (cowpea aphid) assessed as mortality after 24 hr by leaf-dip method. The gist of the method: as §1

On to `COc1ccccc1/N=N/C(=C1/NCCN1Cc1ccc(Cl)nc1)[N+](=O)[O-]`, for which the mortality at 250 µg/mL in assay [1] was determined as 76%. Besides, the mortality at 500 µg/mL in assay [2] is 91%. In addition, the mortality at 125 µg/mL in assay [3] stood at 35.5%.
With `COc1cccc(OC)c1/N=N/C(=C1/NCCN1Cc1ccc(Cl)nc1)[N+](=O)[O-]`, the mortality at 250 µg/mL in assay [1] turned out to be 100%. Also, the mortality at 500 µg/mL in assay [2] was found to be 100%. Besides, the mortality at 125 µg/mL in assay [3] amounted to 100%. Besides, in assay [4], the LC50 was found to be 9.9 µM.
With `O=[N+]([O-])C(/N=N/c1ccc([N+](=O)[O-])cc1)=C1\NCCN1Cc1cnc(Cl)s1`, the mortality at 500 µg/mL in assay [2] worked out at 12.1%.
The same measure, in the same setting: the value for `O=[N+]([O-])C(/N=N/c1c(Cl)cccc1Cl)=C1\NCCN1Cc1cnc(Cl)s1` was 18.2%; that for `Cc1cccc(/N=N/C(=C2/NCCN2Cc2cnc(Cl)s2)[N+](=O)[O-])c1C` was 61.7%.
On to `Cc1cccc(C)c1/N=N/C(=C1/NCCN1Cc1cnc(Cl)s1)[N+](=O)[O-]`, for which the mortality at 250 µg/mL in assay [1] was 100%. Further, in assay [2], the mortality at 500 µg/mL is 100%. For the same compound, the mortality at 125 µg/mL in assay [3] was found to be 100%. For the same compound, the LC50 in assay [4] is 3.5 µM.
On to `Cc1cc(C)c(/N=N/C(=C2/NCCN2Cc2cnc(Cl)s2)[N+](=O)[O-])c(C)c1`, for which the mortality at 250 µg/mL in assay [1] was 100%. For the same compound, the mortality at 500 µg/mL in assay [2] turned out to be 100%. In addition, in assay [3], the mortality at 125 µg/mL worked out at 100%.
Take `CCc1cccc(CC)c1/N=N/C(=C1/NCCN1Cc1cnc(Cl)s1)[N+](=O)[O-]`: the mortality at 250 µg/mL in assay [1] was 100%. In assay [2], the mortality at 500 µg/mL is 100%. Besides, the mortality at 125 µg/mL in assay [3] amounted to 100%. In addition, in assay [4], the LC50 was found to be 11.8 µM.
On to `COc1ccc(/N=N/C(=C2/NCCN2Cc2cnc(Cl)s2)[N+](=O)[O-])cc1`, for which, in assay [2], the mortality at 500 µg/mL turned out to be 11.8%.
For the compound `COc1cccc(OC)c1/N=N/C(=C1/NCCN1Cc1cnc(Cl)s1)[N+](=O)[O-]`, the mortality at 250 µg/mL in assay [1] stood at 100%. Moreover, the mortality at 500 µg/mL in assay [2] came to 100%. For the same compound, the mortality at 125 µg/mL in assay [3] came out at 100%. Further, the LC50 in assay [4] was determined as 14.6 µM.
For the compound `O=[N+]([O-])C(/N=N/c1ccccc1)=C1\NCCN1Cc1ccc(Cl)nc1`, the mortality at 500 µg/mL in assay [2] was found to be 31.2%.
For `O=[N+]([O-])C(/N=N/c1ccc(F)cc1)=C1\NCCN1Cc1ccc(Cl)nc1`, the mortality at 250 µg/mL in assay [1] is 100%. In assay [2], the mortality at 500 µg/mL was determined as 100%. Also, in assay [3], the mortality at 125 µg/mL is 100%. Also, the LC50 in assay [4] turned out to be 37.2 µM.
Turning to `O=[N+]([O-])C(/N=N/c1ccccc1F)=C1\NCCN1Cc1ccc(Cl)nc1`, in assay [2], the mortality at 500 µg/mL is 13%.
The same measure, in the same setting: the value for `O=[N+]([O-])C(/N=N/c1ccc(F)cc1F)=C1\NCCN1Cc1ccc(Cl)nc1` was 12.2%; that for `O=[N+]([O-])C(/N=N/c1cccc(F)c1F)=C1\NCCN1Cc1ccc(Cl)nc1` was 25.1%.
Regarding `O=[N+]([O-])C(/N=N/c1ccc(F)c(Cl)c1)=C1\NCCN1Cc1ccc(Cl)nc1`, the mortality at 500 µg/mL in assay [2] came to 8.6%.
`O=[N+]([O-])C(/N=N/c1ccccc1Cl)=C1\NCCN1Cc1ccc(Cl)nc1`: in assay [2], the mortality at 500 µg/mL was 7.1%.
With `O=[N+]([O-])C(/N=N/c1c(Cl)cccc1Cl)=C1\NCCN1Cc1ccc(Cl)nc1`, the mortality at 500 µg/mL in assay [2] came to 6.5%.
Still for that read-out and setting: the value for `O=[N+]([O-])C(/N=N/c1ccc(Br)cc1)=C1\NCCN1Cc1ccc(Cl)nc1` was 58.3%; that for `O=[N+]([O-])C(/N=N/c1ccccc1I)=C1\NCCN1Cc1ccc(Cl)nc1` was 0%.
Same read-out and setting: the value for `O=[N+]([O-])C(/N=N/c1ccc([N+](=O)[O-])cc1)=C1\NCCN1Cc1ccc(Cl)nc1` was 4.7%; that for `O=[N+]([O-])C(/N=N/c1ccccc1[N+](=O)[O-])=C1\NCCN1Cc1ccc(Cl)nc1` was 8.2%; that for `Cc1ccccc1/N=N/C(=C1/NCCN1Cc1ccc(Cl)nc1)[N+](=O)[O-]` was 52.5%.
On the same count and under the same terms, the value for `Cc1ccc(/N=N/C(=C2/NCCN2Cc2ccc(Cl)nc2)[N+](=O)[O-])cc1` was 56.6%; that for `Cc1ccc(/N=N/C(=C2/NCCN2Cc2ccc(Cl)nc2)[N+](=O)[O-])cc1C` was 19.7%; that for `Cc1cccc(/N=N/C(=C2/NCCN2Cc2ccc(Cl)nc2)[N+](=O)[O-])c1C` was 73.3%.
In the case of `Cc1cccc(C)c1/N=N/C(=C1/NCCN1Cc1ccc(Cl)nc1)[N+](=O)[O-]`, the mortality at 250 µg/mL in assay [1] turned out to be 100%. Also, in assay [2], the mortality at 500 µg/mL amounted to 100%. In assay [3], the mortality at 125 µg/mL was determined as 100%. Also, the LC50 in assay [4] came to 4.26 µM.
As to `Cc1cc(C)c(/N=N/C(=C2/NCCN2Cc2ccc(Cl)nc2)[N+](=O)[O-])c(C)c1`, the mortality at 250 µg/mL in assay [1] stood at 100%. The mortality at 500 µg/mL in assay [2] was determined as 100%. Moreover, the mortality at 125 µg/mL in assay [3] amounted to 100%. Moreover, the LC50 in assay [4] was 4.99 µM.
As to `Cc1cc(C(F)(C(F)(F)F)C(F)(F)F)cc(C)c1/N=N/C(=C1/NCCN1Cc1ccc(Cl)nc1)[N+](=O)[O-]`, in assay [2], the mortality at 500 µg/mL came to 12.2%.
In the case of `CCc1cccc(C)c1/N=N/C(=C1/NCCN1Cc1ccc(Cl)nc1)[N+](=O)[O-]`, the mortality at 250 µg/mL in assay [1] was 100%. For the same compound, the mortality at 500 µg/mL in assay [2] amounted to 100%. Further, in assay [3], the mortality at 125 µg/mL was 100%. For the same compound, the 50% lethal concentration (LC50) in assay [4] was 3.74 µM.
Turning to `CCc1cccc(CC)c1/N=N/C(=C1/NCCN1Cc1ccc(Cl)nc1)[N+](=O)[O-]`, in assay [1], the mortality at 250 µg/mL turned out to be 100%. For the same compound, the mortality at 500 µg/mL in assay [2] worked out at 100%. The mortality at 125 µg/mL in assay [3] came out at 100%. Moreover, the LC50 in assay [4] was 2.8 µM.
For the compound `CC(C)c1cccc(C(C)C)c1/N=N/C(=C1/NCCN1Cc1ccc(Cl)nc1)[N+](=O)[O-]`, the mortality at 250 µg/mL in assay [1] was 100%. In addition, the mortality at 500 µg/mL in assay [2] turned out to be 100%. Besides, the mortality at 125 µg/mL in assay [3] came to 100%. Further, in assay [4], the LC50 was found to be 13.8 µM.
Regarding `COc1ccc(/N=N/C(=C2/NCCN2Cc2ccc(Cl)nc2)[N+](=O)[O-])cc1`, the mortality at 500 µg/mL in assay [2] was 47.5%.
Regarding `O=[N+]([O-])/N=C1\NCCN1Cc1ccc(Cl)nc1` [IMIDACLOPRID], in assay [1], the mortality at 250 µg/mL was found to be 100%. Besides, the mortality at 500 µg/mL in assay [2] came to 100%. Moreover, the mortality at 125 µg/mL in assay [3] was 100%. In addition, the LC50 in assay [4] turned out to be 35 µM.
